Laboratory results taken from ChEMBL document CHEMBL1154263, “Gamma-lactones and ent-eudesmane sesquiterpenes from the endophytic fungus Eutypella sp. BCC 13199” (J Nat Prod, 2009).
Activity calls are given as the source filed them. No cut-off for these calls is given here.

Key:
[1] = tested on: Mycobacterium tuberculosis; experiment: Antituberculosis activity against Mycobacterium tuberculosis H37Ra; format: functional, organism-based
Pyricularia grisea = experiment: Antifungal activity against Magnaporthe grisea; format: functional, organism-based
Vero = experiment: Cytotoxicity against african green monkey Vero cells after 8 days by green fluorescent protein microplate assay; format: cell-based; details: Chlorocebus sabaeus, 192 h
Summary of the method: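 Vero cells (African green monkey kidney fibroblasts); cytotoxicity read by green fluorescent protein microplate assay (GFPMA).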

KB = experiment: Cytotoxicity against human KB cells by resazurin microplate assay; format: functional, cell-based
Summary of the method: (§1)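 Resazurin microplate assay on human tumour cell lines: KB (oral epidermoid carcinoma), MCF-7 (breast cancer) and NCI-H187 (small-cell lung cancer).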

Plasmodium falciparum = experiment: Antimalarial activity against Plasmodium falciparum K1; format: functional, organism-based
Candida albicans = experiment: Antifungal activity against Candida albicans; format: functional, organism-based
NCI-H187 = experiment: Cytotoxicity against human NCI-H187 cells by resazurin microplate assay; format: functional, cell-based; summary of the method: as §1
MCF7 = experiment: Cytotoxicity against human MCF7 cells by resazurin microplate assay; format: functional, cell-based; summary of the method: as §1

In the case of `C=C1CCC(=O)[C@@]2(C)CC[C@H](C(C)(C)O)C[C@H]12`, the Activity [1] is reported as “inactive”, the Activity (Pyricularia grisea) is reported as “inactive” and the IC50 (Vero) is reported as 32 µM. The IC50 (KB) was 32 µM, the Activity (Plasmodium falciparum) was “inactive” and the Activity (Candida albicans) was “inactive”. It also gave an IC50 (NCI-H187) of 11 µM and an IC50 (MCF7) of 20 µM.

For `C=C1CC[C@H](O)[C@@]2(C)CC[C@H](C(C)(C)O)C[C@H]12`, the Activity [1] was “inactive”, the Activity (Pyricularia grisea) was “inactive” and the IC50 (Vero) was > 210 µM. For the same compound, the IC50 (KB) was > 210 µM, the Activity (Plasmodium falciparum) was “inactive” and the Activity (Candida albicans) was “inactive”. The IC50 (NCI-H187) was > 210 µM and the IC50 (MCF7) was > 210 µM.

`COc1cccc2c1C(=O)c1c(O)c3c(c(O)c1C2=O)C[C@@](O)(C(=O)CO)C[C@@H]3O[C@H]1C[C@H](N)[C@H](O)[C@H](C)O1` [DOXORUBICIN] was tested, and the IC50 (KB) was 0.28 µM and the IC50 (NCI-H187) was 0.25 µM.

With `Cc1c2ccncc2c(C)c2c1[nH]c1ccccc12` [ELLIPTECINE] the IC50 (Vero) was 5.5 µM, the IC50 (KB) was 2.5 µM and the IC50 (NCI-H187) was 3.6 µM.

In the case of `O=C/C=C/C=C1/C(=O)O[C@H](/C=C/CO)[C@H]1O` [EUTYPELLIN A], the Activity [1] is reported as “inactive”, the Activity (Pyricularia grisea) is reported as “inactive” and the IC50 (Vero) is reported as 88 µM. The IC50 (KB) was 38 µM, the Activity (Plasmodium falciparum) was “inactive” and the Activity (Candida albicans) was “inactive”. The IC50 (NCI-H187) was 12 µM and the IC50 (MCF7) was 84 µM.

`O=C1O[C@H](/C=C/CO)[C@@H](O)/C1=C\C=C\CO` [EUTYPELLIN B] was tested, and the Activity [1] was “inactive”, the Activity (Pyricularia grisea) was “inactive” and the IC50 (Vero) was > 221 µM. The IC50 (KB) was 144 µM, the Activity (Plasmodium falciparum) was “inactive” and the Activity (Candida albicans) was “inactive”. The IC50 (NCI-H187) was 206 µM and the IC50 (MCF7) was > 221 µM.
